# Screening data as filed in PubChem BioAssay.
# Rin1 Abl inh: blocks binding of human Rin1 to Abl | P00519+Q13671 | TR-FRET Rin1/Abl binding, biochemical | inhibition, % at 7.35 µM | 360,000 compounds, 0.4% hits; in the data active = inhibition above about 5%, passing the limit was not always enough
# UBC13 inh: human UBC13 polyubiquitination inhibition; 330,000 compounds, 0.47% hits; P61088; inhibition, % at 20 µM; UBC13 polyubiquitin chain formation, TR-FRET; in the data active = inhibition above about 45%, passing the limit was not always enough; inconclusive = no clear call, values can overlap the other calls
# Target sequence (P61088 whole entry, looked up): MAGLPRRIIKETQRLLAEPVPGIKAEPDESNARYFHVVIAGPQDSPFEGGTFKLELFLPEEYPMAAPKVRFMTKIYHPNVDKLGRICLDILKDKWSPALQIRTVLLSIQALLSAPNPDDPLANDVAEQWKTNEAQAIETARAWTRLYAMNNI
# ALR H2O2 inh: inhibitors of human sulfhydryl oxidase ALR | P55789 | purified ALR, DTT oxidation, H2O2 HRP-luminol luminescence | inhibition, % (test concentration not listed) | 290,000 compounds, 3.8% hits;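 active = mean replicate inhibition above about 79%, with every replicate also reaching it, limit read from the data; inconclusive = only one of the two criteria met; inactive = mean below limit and not every replicate reaching it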
# Target sequence (P55789 whole entry, looked up): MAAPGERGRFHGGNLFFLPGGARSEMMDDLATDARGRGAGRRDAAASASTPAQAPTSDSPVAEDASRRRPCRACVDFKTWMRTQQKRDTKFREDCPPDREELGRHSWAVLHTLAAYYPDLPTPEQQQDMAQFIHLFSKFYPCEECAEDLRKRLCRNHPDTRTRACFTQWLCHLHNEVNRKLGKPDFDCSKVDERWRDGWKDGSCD
# RBBP9 inh: blocks human serine hydrolase RBBP9; inhibition, % at 7.94 µM; O75884; recombinant RBBP9, FP-Rh probe fluorescence polarization; AID 1515; 220,000 compounds, 0.2% hits;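 active = inhibition above the campaign mean of all tested compounds plus 3 SD, cut at about 14% in these data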
# Target sequence (O75884 whole entry, looked up): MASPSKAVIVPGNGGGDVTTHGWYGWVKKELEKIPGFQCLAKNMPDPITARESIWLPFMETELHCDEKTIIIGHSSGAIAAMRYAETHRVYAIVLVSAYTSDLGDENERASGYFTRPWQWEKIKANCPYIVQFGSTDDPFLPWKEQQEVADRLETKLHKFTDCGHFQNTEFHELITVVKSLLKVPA
#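 Test system: recombinant human RBBP9; Timing: 30 min then 45 min, 25 °C; Detection: fluorescence polarization; Control set: RBBP9 with DMSO as uninhibited control, no-protein wells as full inhibition; Compound dosing: one concentration, 7.94 µM nominal, 0.794% DMSO; Probe or stimulus: FP-Rh activity-based probe, 375 nM before mixing.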
# SUMO HTRF inh: inhibitors of human SUMOylation (UBC9); P63279; HTRF SUMOylation assay, SAE1/SAE2 + UBC9, in vitro; inhibition, % at 35 µM; 290,000 compounds, 0.36% hits; in the data active = inhibition above about 50%, passing the limit was not always enough; inconclusive = no clear call, values can overlap the other calls
# PREPL inhibitor: human PREPL enzyme inhibition | recombinant PREPL, fluorescence polarization activity-based probe | inhibition, % at 5.96 µM | 320,000 compounds, 0.68% hits | AID 2751; in the data active = inhibition above about 43%
# Casp3 counter: caspase-3 inhibition (UBC13 counter-screen); shares compounds with UBC13 inh; 1,400 compounds, 4% hits; inhibition, % at 20 µM; Recombinant caspase-3, Caspase-Glo 3/7 luminescence, 60 min;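 active = mean inhibition across replicates above about 26%, limit read from the data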
# UBC13 conf: human UBC13 polyubiquitin inhibition, confirmed. inhibition, % at 10 µM. 1,400 compounds, 68% hits. shares compounds with UBC13 inh. UBC13 polyubiquitination, TR-FRET, biochemical; in the data active = inhibition above about 45%; inconclusive = no clear call, values can overlap the other calls
# A number is an active result; 0 = inactive; ? = inconclusive; - = not tested or not shown. The list is not random: actives were taken first. Their share in the collection is about 4.3%.
SMILES,Rin1 Abl inh,UBC13 inh,ALR H2O2 inh,RBBP9 inh,SUMO HTRF inh,PREPL inhibitor,Casp3 counter,UBC13 conf
NC(=S)N=Nc1c(O)n(CCCl)c2ccc(Cl)cc12,0,68,0,0,0,0,0,90
Cc1ccc(-n2ccnc(SCC(=O)NC3CCCC3)c2=O)cc1Cl,0,0,-,-,-,0,-,-
CCOCCCNC(=S)Nc1ccc2nc(N3CCCC3)cc(C)c2c1,0,0,0,0,0,0,-,-
COc1ccc(C(CCN2CCCC(C)C2)c2c(OC)cc(OC)c3c(-c4ccccc4)cc(=O)oc23)cc1 (centres undefined),0,59,0,-,0,0,0,45
COc1cccc(NC(=O)CN(C)C(=O)c2cccnc2Nc2cccc(C(F)(F)F)c2)c1,0,47,0,-,-,0,0,0
CCCCNc1n[n+](C)c(-c2cccc(C)c2)s1,-,-,-,-,0,-,-,-
CC(/C=N/NC(=O)c1sc(N)nc1C)=C\c1ccccc1,0,85.2,0,0,0,0,42.7,96.1
C=CCN1C(=O)N(c2ccccc2)C(=O)C1CC(=O)Nc1ccc(OC)cc1 (centres undefined),0,0,0,-,0,0,-,-
Cc1ccc(NC(=O)NCc2ccccn2)c(C)c1,0,0,0,-,0,-,-,-
Cc1cccc(N2CCN(C(=O)C(C)C)CC2)c1C,0,0,0,0,0,0,-,-
COc1ccc(CCN2CCC(Nc3nc4ccccc4n3Cc3ccc(F)cc3)CC2)cc1,0,48,0,0,0,0,0,0
Nc1nonc1-n1nnc(C(=O)N/N=C/c2ccccc2Br)c1CN1CCCC1,0,63,-,-,0,0,0,0
Brc1ccc(OCc2nc3ccccc3[nH]2)cc1,0,0,-,-,0,0,-,-
CC(C)(C)c1cc(C(=O)N/N=C/c2ccccn2)n[nH]1,0,62,-,0,0,0,0,0
COC1=CC(=Cc2c(N)n3nc(CC(=O)N4CCOCC4)sc3nc2=O)C=C(OC)C1=O,0,0,0,-,0,0,-,-
CN(C)CCN1CCN(C2CN(Cc3ccc([N+](=O)[O-])cc3)S(=O)(=O)C2)CC1 (centres undefined),0,-,-,-,-,-,-,-
O=C(Cn1nc(-c2nn(CC(=O)c3ccccc3)c3[n+]2CCCCC3)[n+]2c1CCCCC2)c1ccccc1,0,78,0,0,0,0,0,0
CCOC(=O)C1=CCN(S(=O)(=O)c2ccc(C)cc2)C1c1cccc(Br)c1 (centres undefined),0,-,-,-,-,-,-,-
NC(=NCCCCCCN=C(N)/N=C(\N)Nc1ccc(Cl)cc1)/N=C(\N)Nc1ccc(Cl)cc1,0,110.8,0,-,0,0,0,118.3
COc1ccc2c(c1O)C(=O)c1ccccc1C2=O,-,0,0,0,0,0,-,-
C#CCOCCOCCOCCNc1nc(N2CCN(C(=O)[C@H]([C@@H](C)CC)n3cc([C@@H](N)Cc4ccc(O)cc4)nn3)CC2)nc(N2CCN(C(=O)[C@H](Cc3ccc(O)cc3)n3cc([C@@H](N)C(C)CC)nn3)CC2)n1 (some centres undefined),0,64,0,0,0,0,0,57
COc1cc(OC)c2c(-c3ccccc3)cc(=O)oc2c1C(CCN1CCCC1)c1ccc2c(c1)OCO2 (centres undefined),0,52,0,-,0,0,0,0
CCCc1nc2ccccc2c(=O)n1NC(=O)c1c(O)c2ccccc2n(C)c1=O,0,47,0,0,0,0,0,0
C#CCOCCOCCOCCNc1nc(N2CCN(C(=O)[C@H]([C@@H](C)CC)n3cc([C@@H](N)Cc4ccc(O)cc4)nn3)CC2)nc(N2CCN(C(=O)[C@H](CCCCN)n3cc([C@@H](N)CO)nn3)CC2)n1,-,98,-,0,0,0,0,73
Cc1ccc(S(=O)(=O)N2CCC(C(=O)NCCC3=CCCCC3)CC2)c(C)c1,0,0,0,-,-,0,-,-
SMILES,Rin1 Abl inh,UBC13 inh,ALR H2O2 inh,RBBP9 inh,SUMO HTRF inh,PREPL inhibitor,Casp3 counter,UBC13 conf
C#CCOCCOCCOCCNc1nc(N2CCN(C(=O)CCCCCCCCCCNC(=O)[C@H](CO)n3cc(CCCSC)nn3)CC2)nc(N2CCN(C(=O)CCCCCCCCCCNC(=O)[C@H](CCCN=C(N)N)n3cc(C[C@@H](C)CC)nn3)CC2)n1,0,122,0,-,-,0,0,121
COc1ccc(NC(=O)CS(=O)CC(=O)Nc2ccc(F)cc2F)cc1 (centres undefined),0,0,0,-,0,0,-,-
Cc1ccc(Nc2nnc(-c3ccccc3N)o2)cc1C,0,46,0,0,0,0,39,0
Clc1ccc(-c2nc(CSc3ccccn3)cs2)cc1,0,-,-,-,-,-,-,-
CCOC(=O)c1c(-c2ccccc2)oc2ccc(OCC(O)CNCCN(C)C)cc12 (centres undefined),0,53,0,-,0,0,0,56
COc1ccc(-c2cc(-c3cccs3)nc(OC)c2C#N)cc1OC,0,50,0,0,0,0,0,0
Cc1nc(NCc2ccccn2)c2ccccc2n1,0,0,-,0,0,0,-,-
CN(C)CCCNC(=O)CC1C[C@H](C(=O)N2CCCCC2)[C@@]2(CCc3ccccc3)c3[nH]c4ccccc4c3CCN2C1=O (some centres undefined),0,47,0,-,-,0,0,0
O=C(/C=C/c1ccccc1)NC(=S)NNC(=O)c1ccco1,0,0,0,0,0,0,-,-
CC1(C)CC(=O)C2=C(C1)N(Cc1ccco1)C(=O)C2(NC(=O)C1CCCCC1)C(F)(F)F (centres undefined),0,0,0,0,0,0,-,-
COc1ccc(C(CNC(=O)c2cc3c(s2)CCC(C)C3)N2CCCC2)cc1 (centres undefined),0,59,0,-,-,0,0,0
C=CCn1c(SCC(=O)N(CC)C2CCS(=O)(=O)C2)nnc1-c1ccccc1 (centres undefined),0,54,0,-,-,0,0,53
COC(=O)C1=C(C)N(Cc2ccccc2)C(=NCC(C)C)N[C@H]1c1cccc(F)c1,0,50.7,0,-,-,0,0,0
NC(=S)N=Nc1c(O)n(CCCl)c2ccccc12,0,90,0,0,0,0,0,85
CCCC1=C(C(=O)OCC)C(c2cccnc2)n2nc(C)nc2N1 (centres undefined),0,0,-,0,0,0,-,-
Cc1nc(N)sc1C(=O)N/N=C/c1c[nH]c2ccccc12,0,79.2,90.6,0,0,0,0,113.7
Cc1nc(N)sc1C(=O)N/N=C/c1ccco1,0,72.3,0,0,0,0,0,62.7
O=C1c2cc(Cl)ccc2OC2(CCNCC2)C12CC(c1ccc(Cl)cc1)=NO2 (centres undefined),0,48,0,-,0,0,0,0
CCCOc1ccc(C(=O)Nn2c(C)nc3ccccc3c2=O)cc1,0,96.3,0,0,0,0,0,108.5
Cc1cc(C(=O)Cn2cnc3cc(F)ccc3c2=O)c(C)n1C1CC1,0,0,0,-,-,0,-,-
CCOC(=O)c1nn(-c2ccc(C)c(C)c2)c(=O)c(C#N)c1C,0,0,0,-,0,0,-,-
CCCOc1ccc(N2C(=O)CC(NCC(=O)OCC)C2=O)cc1 (centres undefined),0,0,0,-,-,0,-,-
CSc1nccc(Nc2ccccc2)c1C#N,0,47,0,0,0,0,0,?
